Test results reported in ChEMBL document CHEMBL1221267, “Synthesis, in vitro and in vivo evaluation of 3-arylisoquinolinamines as potent antitumor agents” (Bioorg Med Chem Lett, 2010).

Key:
[1] = tested on: PC-3; test: Antitumor activity against human PC3 by sulforhodamine B assay; assay type: functional, cell-based
Method in brief: (§1)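 Human tumour lines from ATCC; growth inhibition by sulforhodamine B staining, absorbance read at 530 nm; IC50 taken as the drug concentration inhibiting cell growth by 50%, calculated by curve fitting.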

[2] = tested on: MDA-MB-231; test: Antitumor activity against human MDA-MB-231 by sulforhodamine B assay; assay type: functional, cell-based; method in brief: as §1
[3] = tested on: PANC-1; test: Antitumor activity against human PANC1 by sulforhodamine B assay; assay type: functional, cell-based; method in brief: as §1
[4] = tested on: HCT-116; test: Antitumor activity against human HCT116 by sulforhodamine B assay; assay type: functional, cell-based; method in brief: as §1
[5] = tested on: OVCAR-3; test: Antitumor activity against human OVCAR-3 by sulforhodamine B assay; assay type: functional, cell-based; method in brief: as §1
[6] = tested on: SK-MEL-28; test: Antitumor activity against human SK-MEL-28 by sulforhodamine B assay; assay type: functional, cell-based; method in brief: as §1
[7] = tested on: CAKI-1; test: Antitumor activity against human Caki1 by sulforhodamine B assay; assay type: functional, cell-based; method in brief: as §1
[8] = tested on: SNB-19; test: Antitumor activity against human SNB19 by sulforhodamine B assay; assay type: functional, cell-based; method in brief: as §1
[9] = tested on: HCT-15; test: Antitumor activity against paclitaxel-resistant human HCT15 cells xenografted in BALB/c mouse assessed as tumor growth inhibition at 10 mg/kg, ip qd thrice a week from day 10 to day 29; assay type: functional; conditions: HCT-15, ip, route intraperitoneal
Method in brief: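 Female athymic BALB/c nu/nu mice, six weeks old, received 1 × 10^6 paclitaxel-resistant HCT-15 cells in 0.2 ml RPMI subcutaneously in the right flank. Once tumors were in range, mice were assigned to groups. Dosing was 10 mg/kg/day ip in 5% Cremophor plus 5% ethanol in PBS, three times weekly, days 10–29. Tumor diameters were measured by caliper every 3–5 days. Body weight was monitored.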

[10] = tested on: HCT-116; test: Resistant index, ratio of IC50 for paclitacel-resistant human HCT15 cells to IC50 for human HCT116 cells; assay type: functional
Method in brief: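 Index computed as IC50 in HCT-15 divided by IC50 in HCT 116, both from sulforhodamine B growth inhibition with absorbance at 530 nm.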

[11] = tested on: HCT-15; test: Cell cycle arrest in human HCT15 cells assessed as accumulation at sub-G1 phase at 1 nM after 48 hrs using propidium iodide staining by flow cytometry; assay type: functional
Method in brief: (§2)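 HCT-15 cells plated at about 10^6 per 100-mm dish, grown 24 h, then given fresh medium with compound. Harvested by trypsinization at 24 h and 48 h, fixed in 70% ethanol, stained with 0.2% NP-40, RNase A (30 µg/ml) and propidium iodide (50 µg/ml) in phosphate–citrate buffer pH 7.2. DNA content by flow cytometry, at least 20,000 cells per analysis.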

[12] = tested on: HCT-15; test: Antitumor activity against human paclitaxel-resistant HCT15 by sulforhodamine B assay; assay type: functional, cell-based; method in brief: as §1
[13] = tested on: HCT-15; test: Cell cycle arrest in human HCT15 cells assessed as accumulation at G0/G1 phase at 1 nM after 24 hrs using propidium iodide staining by flow cytometry; assay type: functional; method in brief: as §2
[14] = tested on: HCT-15; test: Cell cycle arrest in human HCT15 cells assessed as accumulation at S phase at 1 nM after 24 hrs using propidium iodide staining by flow cytometry; assay type: functional; method in brief: as §2
[15] = tested on: HCT-15; test: Cell cycle arrest in human HCT15 cells assessed as accumulation at G2/M phase at 1 nM after 24 hrs using propidium iodide staining by flow cytometry; assay type: functional; method in brief: as §2
[16] = tested on: HCT-15; test: Cell cycle arrest in human HCT15 cells assessed as accumulation at sub-G1 phase at 1 nM after 24 hrs using propidium iodide staining by flow cytometry; assay type: functional; method in brief: as §2
[17] = tested on: HCT-15; test: Cell cycle arrest in human HCT15 cells assessed as accumulation at G0/G1 phase at 10 nM after 24 hrs using propidium iodide staining by flow cytometry; assay type: functional; method in brief: as §2
[18] = tested on: HCT-15; test: Cell cycle arrest in human HCT15 cells assessed as accumulation at S phase at 10 nM after 24 hrs using propidium iodide staining by flow cytometry; assay type: functional; method in brief: as §2
[19] = tested on: HCT-15; test: Cell cycle arrest in human HCT15 cells assessed as accumulation at G2/M phase at 10 nM after 24 hrs using propidium iodide staining by flow cytometry; assay type: functional; method in brief: as §2
[20] = tested on: HCT-15; test: Cell cycle arrest in human HCT15 cells assessed as accumulation at sub-G1 phase at 10 nM after 24 hrs using propidium iodide staining by flow cytometry; assay type: functional; method in brief: as §2
[21] = tested on: HCT-15; test: Cell cycle arrest in human HCT15 cells assessed as accumulation at G0/G1 phase at 1 nM after 48 hrs using propidium iodide staining by flow cytometry; assay type: functional; method in brief: as §2
[22] = tested on: HCT-15; test: Cell cycle arrest in human HCT15 cells assessed as accumulation at G2/M phase at 1 nM after 48 hrs using propidium iodide staining by flow cytometry; assay type: functional; method in brief: as §2
[23] = tested on: HCT-15; test: Cell cycle arrest in human HCT15 cells assessed as accumulation at G0/G1 phase at 10 nM after 48 hrs using propidium iodide staining by flow cytometry; assay type: functional; method in brief: as §2
[24] = tested on: HCT-15; test: Cell cycle arrest in human HCT15 cells assessed as accumulation at S phase at 10 nM after 48 hrs using propidium iodide staining by flow cytometry; assay type: functional; method in brief: as §2
[25] = tested on: HCT-15; test: Cell cycle arrest in human HCT15 cells assessed as accumulation at G2/M phase at 10 nM after 48 hrs using propidium iodide staining by flow cytometry; assay type: functional; method in brief: as §2
[26] = tested on: HCT-15; test: Cell cycle arrest in human HCT15 cells assessed as accumulation at sub-G1 phase at 10 nM after 48 hrs using propidium iodide staining by flow cytometry; assay type: functional; method in brief: as §2
[27] = tested on: Mus musculus; test: Toxicity in BALB/c mouse at 10 mg/kg, ip qd thrice a week from day 10 to day 29; assay type: organism-based; set-up: dose 10 mg/kg, route intraperitoneal; conditions: in vivo
Method in brief: (§3)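 Female athymic BALB/c nu/nu mice, six weeks old, carrying subcutaneous right-flank HCT-15 xenografts (1×10^6 cells in 0.2 ml RPMI). Dosed 10 mg/kg/day ip three times weekly, days 10–29, in 5% Cremophor/5% ethanol in PBS; vehicle-only controls. Body weight monitored alongside caliper tumour measurements every 3–5 days.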

[28] = tested on: Mus musculus; test: Toxicity in BALB/c mouse assessed as change in body weight at 10 mg/kg, ip qd thrice a week from day 10 to day 29; assay type: organism-based; set-up: dose 10 mg/kg, route intraperitoneal; conditions: in vivo; method in brief: as §3

Row | SMILES | IC50 [1] [nM] | IC50 [2] [nM] | IC50 [3] [nM] | IC50 [4] [nM] | IC50 [5] [nM] | IC50 [6] [nM] | IC50 [7] [nM] | IC50 [8] [nM] | other results
1 | Cc1ccc2cc(-c3ccc4c(c3)OCO4)nc(N)c2c1 | 250 | 150 | 370 | 180 | 230 | 420 | 130 | 380 | 
2 | Cc1ccc2c(N)nc(-c3ccccc3C)cc2c1 | 240 | 150 | 240 | 190 | 150 | 350 | 120 | 260 | 
3 | COc1cccc(-c2cc3cc(N(C)C)ccc3c(N)n2)c1 | 190 | 59 | 110 | 64 | 71 | 110 | 68 | 94 | 
4 | Cc1ccc2cc(-c3c(C)cccc3C)nc(N)c2c1 | 120 | 51 | 79 | 74 | 75 | 120 | 48 | 120 | 
5 | COc1ccccc1-c1cc2ccc(C)cc2c(N)n1 | 1010 | 320 | 680 | 470 | 510 | 670 | 220 | 780 | 
6 | COc1cc(OC)cc(-c2cc3cc(C)ccc3c(N)n2)c1 | 430 | 180 | 380 | 240 | 180 | 410 | 160 | 470 | 
7 | COc1cc2cc(-c3cccc(C)c3)nc(N)c2cc1OC | 2500 | 790 | 2270 | 2320 | 580 | 1120 | 1780 | 1560 | 
8 | CC(=O)O[C@H]1C(=O)[C@@]2(C)[C@H]([C@H](OC(=O)c3ccccc3)[C@]3(O)C[C@H](OC(=O)[C@H](O)[C@@H](NC(=O)c4ccccc4)c4ccccc4)C(C)=C1C3(C)C)[C@]1(OC(C)=O)CO[C@@H]1C[C@@H]2O [PACLITAXEL] |  |  |  |  |  |  |  |  | inhibition in vivo at 10 mg/kg [9]: 48.8%; Ratio IC50 [10]: 70
9 | COc1cccc(-c2cc3ccc(N(C)C)cc3c(N)n2)c1.Cl | 19 | 21 | 19 | 17 | 14 | 32 | 22 | 32 | Activity [11]: 3.78%; IC50 [12]: 15 nM; Activity [13]: 50.78%; Activity [14]: 29.02%; Activity [15]: 20.2%; Activity [16]: 0.9%; Activity [17]: 62.51%; Activity [18]: 21.28%; Activity [19]: 16.21%; Activity [20]: 19.6%; Activity [21]: 59.52%; Activity [22]: 17.2%; Activity [23]: 68.67%; Activity [24]: 18.59%; Activity [25]: 12.74%; Activity [26]: 24.76%; inhibition in vivo at 10 mg/kg [9]: 69.2%; Activity [27]: Non-toxic; Activity [28]: Non-toxic; Ratio IC50 [10]: 0.88
10 | COc1cc2cc(-c3c(C)cccc3C)nc(N)c2cc1OC | 680 | 250 | 540 | 790 | 160 | 630 | 530 | 420 | 
11 | COc1ccccc1-c1cc2cc(C)ccc2c(N)n1 | > 3000 | 440 | 930 | 670 | 490 | 800 | 350 | 1130 | 
12 | Cc1cccc(-c2cc3ccc(C)cc3c(N)n2)c1 | 710 | 210 | 690 | 280 | 290 | 500 | 440 | 530 | 
13 | COc1cc(OC)cc(-c2cc3ccc(N(C)C)cc3c(N)n2)c1 | 48 | 27 | 26 | 29 | 25 | 45 | 38 | 57 | 
14 | COc1ccc(C)c(-c2cc3ccc(C)cc3c(N)n2)c1 | 70 | 30 | 58 | 42 | 42 | 51 | 47 | 52 | 
15 | COc1ccc(-c2cc3cc(C)ccc3c(N)n2)cc1 | 2980 | 930 | 2270 | 1360 | 790 | 1800 | 750 | 2230 | 
16 | Cc1ccc2cc(-c3ccccc3F)nc(N)c2c1 | 2760 | 720 | 2140 | 1220 | 910 | 1620 | 590 | 2200 | 
17 | COc1ccc(-c2cc3ccc(N(C)C)cc3c(N)n2)cc1OC | 230 | 150 | 190 | 180 | 140 | 330 | 170 | 250 | 
18 | Cc1ccc2c(N)nc(-c3ccccc3F)cc2c1 | 1840 | 550 | 1590 | 700 | 570 | 1070 | 460 | 1510 | 
19 | COc1cccc(-c2cc3cc(C)ccc3c(N)n2)c1 | 250 | 140 | 310 | 190 | 180 | 340 | 130 | 290 | 
20 | Cc1cccc(-c2cc3ccc(N(C)C)cc3c(N)n2)c1.Cl | 24 | 21 | 18 | 23 | 16 | 32 | 23 | 28 | IC50 [12]: 21 nM; Ratio IC50 [10]: 0.91
